One test has as its system FM3A. The test can be described thus: Inhibition of proliferation of Murine mammary carcinoma (FM3A) cells was measured. It is filed as functional. Conditions: Mus musculus, read-out: ID50 (the source's name).
The subject of the next test is P388. The test can be described thus: Percent inhibition of proliferation of Murine Leukemia (P388) cells was measured. It is filed as functional, Mus musculus. Details: concentration or dose not given beside the values. The method in brief: (§1)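 Mouse leukemia L1210 cells were grown in McCoy's 5A medium and P388D1 cells in Fischer's medium, each with 10% fetal calf serum. Compounds were dissolved in water, or sonicated and given as a suspension if poorly soluble. Cells were seeded at 1×10^5 per well and grown 72 h at 37 °C in 5% CO2. Viability was read by MTT formazan optical density at 570 nm (reference 630 nm).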

A further test has as its system rhinovirus A9. Put plainly: Minimum inhibitory concentration required to reduce virus induced cytopathogenicity by 50% against rhino-9 virus in WI-38 cell cultures. It counts as functional. The note with it: Rhinovirus A. (Cytopathic effects are the visible damage that an infection or toxin causes in cultured cells.)
For the next test, the system named is MOLT-4F. The test can be described thus: Inhibition of proliferation of Human T Lymphoblast (Molt/4F) cells was measured. It is filed as functional. The note with it: read-out: ID50 (the source's name).
Test [1] is described as follows: (§2) Minimum cytotoxic concentration required to cause a microscopically detectable alteration of normal cell morphology. It is filed as functional.
Test [2] relates to Vesicular stomatitis virus. Put plainly: Minimum inhibitory concentration required to reduce virus induced cytopathogenicity by 50% against Vesicular stomatitis virus in HeLa cell cultures. It counts as functional.
The nature of test [3]: Minimum inhibitory concentration required to reduce virus induced cytopathogenicity by 50% against para influenza virus in WI-38 cell cultures. It counts as functional.
Test [4] relates to L1210. The test can be described thus: Percent inhibition of proliferation of Murine Leukemia (L1210) cells was measured. It is filed as functional, Mus musculus. Also on record: concentration or dose not given beside the values. The method in brief:
as §1

A further test relates to Human rhinovirus 1A. Put plainly: Minimum inhibitory concentration required to reduce virus induced cytopathogenicity by 50% against rhino-1A virus in WI-38 cell cultures. It is filed as functional.
Test [5] can be described thus: as §2. It is filed as functional. This is another data set of the same source.
The subject of a further test is Semliki Forest virus. The test can be described thus: Minimum inhibitory concentration required to reduce virus induced forest virus in Vero B cell cultures. It is filed as functional.
For test [6], the system named is L1210. Put plainly: Inhibition of proliferation of Murine Leukemia (L1210) cells was measured. It is filed as functional. The note with it: Mus musculus, read-out: ID50 (the source's name).
For a further test, the system named is Human alphaherpesvirus 1. Put plainly: Minimum inhibitory concentration required to reduce virus induced cytopathogenicity by 50% against herpes simplex-1 virus in rabbit primary kidney cell cultures. It is filed as functional.
Test [7] concerns Coxsackievirus B4. Put plainly: Minimum inhibitory concentration required to reduce virus induced cytopathogenicity by 50% against Coxsackie type B4 virus in Vero B cell cultures. The note with it: Enterovirus B. It counts as functional.
For the next test, the system named is Sindbis virus. The test can be described thus: Minimum inhibitory concentration required to reduce virus induced cytopathogenicity by 50% against sindbis virus in Vero B cell cultures. It counts as functional.
The subject of test [8] is Mammalian orthoreovirus 1. Put plainly: Minimum inhibitory concentration required to reduce virus induced cytopathogenicity by 50% against Reo-1 virus in WI-38 cell cultures. It counts as functional.
For another test, the system named is Human alphaherpesvirus 2. The test can be described thus: Minimum inhibitory concentration required to reduce virus induced cytopathogenicity by 50% against herpes simplex-2 virus in rabbit primary kidney cell cultures. It is filed as functional.
In another test the test system is Raji. The test can be described thus: Inhibition of proliferation of Human B Lymphoblast (Raji) cells was measured. The note with it: read-out: ID50 (the source's name). It counts as functional.
The test system of another test is Poliovirus 1. The test can be described thus: Minimum inhibitory concentration required to reduce virus induced cytopathogenicity by 50% against polio type 1 virus in HeLa cell cultures. The note with it: Enterovirus C. It is filed as functional.
Test [9] has as its system Coxsackievirus B4. Put plainly: Minimum inhibitory concentration required to reduce virus induced cytopathogenicity by 50% against Coxsackie type B4 virus in HeLa cell cultures. The note with it: Enterovirus B. It counts as functional.
The next test deals with NAMALVA. Put plainly: Inhibition of proliferation of Human B Lymphoblast (Namalva) cells was measured. It counts as functional. The note with it: read-out: ID50 (the source's name).
The next test deals with Hepatoma cell line. The test can be described thus: Inhibition of proliferation of Human hepatoma cells was measured. It is filed as functional. Conditions: read-out: ID50 (the source's name).

Results on eight molecules are retold here after ChEMBL document CHEMBL1124029, “Novel DNA groove binding alkylators: design, synthesis, and biological evaluation” (1988).

Structures are written as SMILES.

The Inhibition is the change of the read-out against control, counted positive when it falls.

Take `Cl.Cn1cc(NC(=O)c2cc(NC(=O)C3CC3)cn2C)cc1C(=O)NCCC(=N)N`: the IC50 is greater than 100 µg/mL with FM3A, 7.8 µg/mL in the test with MOLT-4F, greater than 100 µg/mL in the test with L1210 [6] and 26.7 µg/mL with Raji. The Inhibition in the test on P388 is recorded as 8%; in the test with L1210 [4], 3%. The MIC was 20 µg/mL against rhinovirus A9; greater than 100 µg/mL in test [2]; greater than 100 µg/mL in [3]; greater than 40 µg/mL against Human rhinovirus 1A; greater than 100 µg/mL in the test with Semliki Forest virus; 20 µg/mL with Human alphaherpesvirus 1. Further, the MIC was greater than 100 µg/mL in the test on Coxsackievirus B4 [7], greater than 100 µg/mL in the test on Sindbis virus, greater than 100 µg/mL in [8] and 40 µg/mL with Human alphaherpesvirus 2. The MCC was greater than 200 µg/mL in test [1] and 100 µg/mL in test [5].
As to `CC[N+](CC)(CC)CC.Cn1cc(NC(=O)c2cc(NC(=O)C(Cl)Cl)cn2C)cc1C(=O)NCCC(=N)N.O=S(=O)([O-])O`, the IC50 was greater than 100 µg/mL in the test on FM3A, 27.2 µg/mL with MOLT-4F, greater than 100 µg/mL in the test with L1210 [6] and 24.1 µg/mL with Raji. In addition, the values for the Inhibition with P388 and in the test with L1210 [4] were 28% and 13%, respectively. Moreover, the MIC with rhinovirus A9 is 40 µg/mL; in test [2], greater than 200 µg/mL; in [3], greater than 100 µg/mL; in the test with Human rhinovirus 1A, 40 µg/mL; in the test on Poliovirus 1 it was greater than 100 µg/mL; with Semliki Forest virus, greater than 100 µg/mL. Besides, the MIC against Human alphaherpesvirus 1 is 70 µg/mL; with Coxsackievirus B4 [7], greater than 40 µg/mL; in the test on Sindbis virus it was greater than 100 µg/mL; in the test with Coxsackievirus B4 [9] it was greater than 100 µg/mL; in test [8], greater than 200 µg/mL; against Human alphaherpesvirus 2, 70 µg/mL. Moreover, the MCC in [1] is greater than 200 µg/mL; in [5], 200 µg/mL.
Consider `Cl.Cn1cc(NC(=O)c2cc(NC(=O)CF)cn2C)cc1C(=O)NCCC(=N)N`, for which the IC50 with FM3A was no less than 100 µg/mL; with MOLT-4F, 32.3 µg/mL; in the test on L1210 [6], 40.3 µg/mL; with NAMALVA, 32.3 µg/mL; in the test with Raji, 33.1 µg/mL. Also, the Inhibition in the test on P388 and in the test on L1210 [4] was 0% throughout. The MIC with rhinovirus A9 was greater than 200 µg/mL; in [2], 100 µg/mL; in test [3], greater than 40 µg/mL; in the test on Human rhinovirus 1A, greater than 200 µg/mL; with Semliki Forest virus, greater than 200 µg/mL; against Human alphaherpesvirus 1, 150 µg/mL. Moreover, the MIC was greater than 200 µg/mL against Coxsackievirus B4 [7], greater than 200 µg/mL against Sindbis virus, greater than 100 µg/mL in test [8] and 100 µg/mL in the test with Human alphaherpesvirus 2. Also, the MCC was greater than 100 µg/mL in test [1] and greater than 200 µg/mL in test [5].
Take `Cl.Cn1cc(NC(=O)c2cc(NC(=O)C(Cl)(Cl)Cl)cn2C)cc1C(=O)NCCC(=N)N`: the IC50 in the test on FM3A is greater than 100 µg/mL; in the test with MOLT-4F it was 84.3 µg/mL; in the test on L1210 [6], 30.5 µg/mL; in the test on Raji, 68.7 µg/mL. Moreover, the Inhibition in the test on P388 was found to be 55%; with L1210 [4], 28%. The MIC with rhinovirus A9 was greater than 40 µg/mL; in test [2], greater than 40 µg/mL; in [3], greater than 100 µg/mL; in the test with Human rhinovirus 1A, greater than 40 µg/mL; in the test with Poliovirus 1, greater than 40 µg/mL; against Semliki Forest virus, greater than 100 µg/mL. The MIC in the test on Human alphaherpesvirus 1 was greater than 100 µg/mL; in the test with Coxsackievirus B4 [7], greater than 100 µg/mL; with Sindbis virus, greater than 100 µg/mL; in the test with Coxsackievirus B4 [9], greater than 40 µg/mL; in [8] it was greater than 40 µg/mL; against Human alphaherpesvirus 2, greater than 100 µg/mL. The figures for the MCC in [1] and in test [5] were greater than 200 µg/mL and greater than 100 µg/mL, respectively.
As to `Cl.Cn1cc(NC(=O)c2cc(NC(=O)CCl)cn2C)cc1C(=O)NCCC(=N)N`, the IC50 is 13.3 µg/mL in the test with FM3A; 28.7 µg/mL in the test with MOLT-4F; 8.7 µg/mL in the test with L1210 [6]; 5.3 µg/mL with NAMALVA; 3.63 µg/mL in the test on Hepatoma cell line; 3.09 µg/mL in the test with Raji. The Inhibition in the test with P388 was determined as 38%; with L1210 [4] it was 29%. Besides, the MIC in test [2] is greater than 200 µg/mL; in test [3], greater than 100 µg/mL; in the test on Poliovirus 1 it was greater than 100 µg/mL; in the test on Semliki Forest virus, greater than 100 µg/mL; against Human alphaherpesvirus 1, 70 µg/mL; in the test with Coxsackievirus B4 [7], greater than 100 µg/mL. Moreover, the MIC against Sindbis virus was greater than 100 µg/mL; against Coxsackievirus B4 [9] it was greater than 100 µg/mL; in test [8] it was greater than 100 µg/mL; against Human alphaherpesvirus 2, 70 µg/mL. In addition, the MCC in test [5] was no less than 100 µg/mL.
`Cl.Cn1cc(NC(=O)c2cc(NC(=O)CCCCl)cn2C)cc1C(=O)NCCC(=N)N`: the IC50 with FM3A is 74.1 µg/mL; in the test with MOLT-4F, greater than 100 µg/mL; with L1210 [6], greater than 100 µg/mL; with Raji, greater than 100 µg/mL. Also, the Inhibition in the test with P388 and in the test on L1210 [4] was 0% each time. Moreover, the MCC in test [1] and in test [5] was greater than 200 µg/mL each time. For the same molecule, the figures for the MIC (in test [2]; against Human alphaherpesvirus 1; against Human alphaherpesvirus 2) were greater than 400 µg/mL, 300 µg/mL and 150 µg/mL, respectively.
In the case of `Cl.Cl.Cn1cc(NC(=O)c2cc(NC(=O)CNC(=N)N)cn2C)cc1C(=O)NCCC(=N)N` [CONGOCIDINE], the figures for the IC50 with MOLT-4F and in the test on Hepatoma cell line were greater than 100 µg/mL and 44.7 µg/mL, respectively. The MIC is greater than 10 µg/mL in test [2]; greater than 100 µg/mL in test [3]; greater than 200 µg/mL with Semliki Forest virus; greater than 10 µg/mL in the test with Human alphaherpesvirus 1; greater than 200 µg/mL in the test with Coxsackievirus B4 [7]; greater than 200 µg/mL against Sindbis virus. Also, the MIC is greater than 200 µg/mL in [8] and greater than 10 µg/mL against Human alphaherpesvirus 2. Moreover, the MCC in [5] is greater than 400 µg/mL.
With `Cl.Cl.Cn1cc(NC(=O)c2cc(NC(=O)c3cc(NC=O)cn3C)cn2C)cc1C(=O)NCCC(=N)N`, the IC50 in the test with FM3A was 30.6 µg/mL; with MOLT-4F, 28.4 µg/mL; with L1210 [6], 27.1 µg/mL; in the test with NAMALVA, 22.5 µg/mL; with Hepatoma cell line, 54.7 µg/mL; in the test on Raji, 23.7 µg/mL. The MCC in test [1] and in [5] was greater than 200 µg/mL throughout. The MIC in test [2] was greater than 100 µg/mL; in test [3], greater than 200 µg/mL; against Semliki Forest virus it was greater than 200 µg/mL; with Human alphaherpesvirus 1, 70 µg/mL; against Coxsackievirus B4 [7] it was greater than 200 µg/mL; against Sindbis virus it was greater than 200 µg/mL. The MIC in test [8] is greater than 200 µg/mL; in the test with Human alphaherpesvirus 2 it was 70 µg/mL.
